The record followed here is PubChem BioAssay AID465 (The Scripps Research Institute Molecular Screening Center, 2006).

SMILES strings stand for the structures. About 130 (0.21%) of roughly 62,000 compounds were called active.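 Rule for the calls: active = inhibition above the mean of all tested compounds plus 3 SD (cut at about 40% in these data); inactive = the rest.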 What follows is part of a selection rich in actives, with near analogues and random picks from the rest.

The experiment can be described thus: inhibitors of PMA/ionomycin-induced NF-kB reporter, primary screen, antigen receptor NF-kB inhibitor project, cell-based, HEK-293 luciferase reporter, luminescence (AID 465).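 Note: 0% = stimulated DMSO wells and 100% = 10 µM reference inhibitor 5653914.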 Conditions: HEK-293 NF-kB luciferase reporter, at 3 µM, stronger effect = higher value. Summed up: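 Material: HEK-293 cells with stable firefly luciferase reporter driven by four HIV NF-kB elements / Also added: PMA plus ionomycin mix as NF-kB-activating stimulus / Compound dosing: 3 µM once, 0.30% DMSO / Times: 1 h pretreatment, 16 h stimulation, 37 °C / Signal: luminescence / Evaluation: per-plate % inhibition versus controls / Benchmarks: DMSO and 10 µM reference inhibitor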
Broadly, the inhibition is the relative decrease from the control value, in per cent. As to `Fc1ccc(Cn2nnnc2C(c2cccs2)N2CCCCCC2)cc1` (stereo not drawn), the inhibition was 9.2% (inactive).
With `O=C(Nc1cccc2c1CCCC2)C1CCN(C(=O)NC2CCCCC2)CC1`, the inhibition was 16.4% (inactive).
For `C(=C\c1ccccc1)/CSc1nnc(-c2cccnc2)n1Cc1ccco1`, the inhibition is 11.5% (inactive).
On to `O=C(NC(=O)c1ccc(Cl)c(Cl)c1)OC1CCS(=O)(=O)C1` (stereo not drawn), for which the inhibition is 21.6% (inactive).
Regarding `O=C(O)C1CCCN1S(=O)(=O)c1ccc2c(c1)CCC2` (stereo not drawn), the inhibition was 15.4% (inactive).
For `CC(C)Cc1ccc(S(=O)(=O)N2CCN(C(=O)c3ccco3)CC2)cc1` the value was 9.1% (inactive); for `O=C(NCCN=C1NS(=O)(=O)c2ccccc21)c1ccc(S(=O)(=O)N2CCOCC2)cc1`, 11.1% (inactive).
The value for `CCOC(=O)CSc1nnc(CNC(=O)c2cccs2)n1-c1cc(OC)ccc1OC` was 9.1% (inactive); that for `Cc1c(C(=O)N2CC(C)OC(C)C2)sc2nc(-c3ccccc3)cn12` (stereo not drawn) was -1.4% (inactive); that for `COc1ccc(O)c(C(=O)c2cnc3onc(C(C)C)c3c2)c1` was 8.8% (inactive).
For `Cc1cccc2cc(CN(Cc3ccc4c(c3)OCO4)Cc3nnnn3C3CCCC3)c(=O)[nH]c12` the value was 26.6% (inactive); for `CCOC(=O)N1CCN(S(=O)(=O)c2ccc(C(=O)Nc3ccc(F)cc3F)cc2)CC1`, 17.4% (inactive); for `CCc1c(C)nc2cc(-c3cccs3)[nH]n2c1=O`, 0.4% (inactive).
Turning to `COc1ccc2c(Cl)c(-c3nnco3)sc2c1`, the inhibition is 26.5% (inactive).
For `Cc1ccc(C(=O)Nc2nnc(-c3ccncc3)s2)o1` the value was 7.3% (inactive); for `CCCCC(=O)Nc1cc(C)c2c(=O)oc3ccccc3c2n1`, 2.7% (inactive).
The value for `CCCCC(CC)C(=O)Nc1ccc(Cl)cn1` (stereo not drawn) was -0.6% (inactive); that for `COC(=O)[C@H](C)NC(=O)Nc1ccc(OC(F)(F)F)cc1` was 11.6% (inactive); that for `COc1cccc2c(C)c(C(=O)O)[nH]c12` was 48.7% (active).
For `CCOC(=O)c1c(C)[nH]c(C(=O)NCc2ccccc2OC)c1C` the value was -10.8% (inactive); for `COc1ccc(-c2nnn(Cc3nc(N)nc(N4CCCCC4)n3)n2)cc1`, 10.9% (inactive).
Consider `CCCCN=C(N)/C(C(=O)OCC)=C(\O)c1ccc(OC)cc1`, for which the inhibition is 7.4% (inactive).
On to `Cc1ccc(OS(=O)Nc2cccc3nccnc23)cc1` (stereo not drawn), for which the inhibition was 8.8% (inactive).
For `O=C(NCc1ccco1)C1CCCN(S(=O)(=O)c2cccc3nonc23)C1` (stereo not drawn) the value was 0.7% (inactive).
On to `Cc1cc(C)cc(OCc2nnc(SCC(=O)OC3CCCCC3)o2)c1`, for which the inhibition is 17.6% (inactive).
The value for `CCCOC(=O)Cc1c(O)c2ccccc2[nH]c1=O` was 6.5% (inactive); that for `CC1(C)NC(=O)N(CCOc2cccc(Oc3ccccc3)c2)C1=O` was 21.8% (inactive); that for `CCN(CC)C(=O)N1CCN(C(=O)c2ccc(C)cn2)CC1` was 4.3% (inactive).
Turning to `CC(=O)Oc1ccc(C(=O)Nc2nccs2)cc1`, the inhibition was 11.8% (inactive).
As to `CC(=O)Nc1ccc(S(=O)(=O)N2CCCC2C(=O)O)cc1` (stereo not drawn), the inhibition was 6.9% (inactive).
The value for `CCOc1ccc(OCC)c(NC(=O)C2CCN(S(=O)(=O)c3c(C)noc3C)CC2)c1` was 15.5% (inactive); that for `O=C(NCCN1CCOCC1)[C@H](Cc1ccccc1)N1C(=O)c2ccccc2C1=O` was 3.6% (inactive).
The value for `COC(=O)[C@H](C(C)C)n1c(C)c(C(C)=O)c(C(C)=O)c1C` was -9.6% (inactive).
For the compound `CCOC(=O)N1CCN(C(=O)c2cc3c(ccc4ccccc43)oc2=O)CC1`, the inhibition is 12.5% (inactive).
The value for `CC(C)(C)OC(=O)c1c(N)n(CCCN2CCCC2=O)c2nc3ccccc3nc12` was 11.9% (inactive); that for `CC(C)C(=O)N1CCN(CCN=CC2=C(O)CC(c3ccco3)CC2=O)CC1` (stereo not drawn) was 9.5% (inactive).
For `Cc1[nH]c2ccc(S(N)(=O)=O)cc2c1C` the value was 14.3% (inactive).
For `CNC(=O)CN1C(=O)c2ccccc2S1(=O)=O` the value was 16.9% (inactive); for `Cc1cc(C)c(NC(=O)CS(=O)CC(=O)Nc2cccnc2)c(C)c1` (stereo not drawn), 18.1% (inactive); for `CCn1nnc(NC(=O)c2c(OC)cccc2OC)n1`, 10.1% (inactive).
Take `CNC(=O)CSc1nnc(CCc2ccccc2)n1-c1ccccc1`: the inhibition was 11.6% (inactive).
Take `O=C1NC(c2ccncc2)Nc2sc3c(c21)CCCC3` (stereo not drawn): the inhibition is 8% (inactive).
For `Cc1cccc(NC(=O)C2CCCN2S(=O)(=O)c2ccc(F)cc2)c1C` (stereo not drawn) the value was 19.8% (inactive); for `O=P(c1cccs1)(c1cccs1)c1cccs1`, 22.9% (inactive).
Regarding `CCOc1ccc(OCC)c(NC(=O)C(NS(=O)(=O)c2ccc3c(c2)oc(=O)n3C)C(C)C)c1` (stereo not drawn), the inhibition is 12.5% (inactive).
The value for `N#CC1=C(N)OC2=C(C(=O)CCC2)C1C1CC=CCC1` (stereo not drawn) was 16.6% (inactive).
As to `Cc1csc(NC(=O)C2CCCN2C(=O)OCC(C)C)n1` (stereo not drawn), the inhibition is 3.7% (inactive).
With `Cc1nn(-c2ccccc2)c(C)c1C(=O)OCC(=O)NC(=O)NC1CCCCC1`, the inhibition was 8.4% (inactive).
For `CCN1C(=O)C(C(=O)NC(C)c2ccccc2)C2CC1(C)Oc1ccccc12` (stereo not drawn) the value was 14.7% (inactive).
For `Oc1c(C(c2cccs2)N2CCN(c3ccc(F)cc3)CC2)sc2ncnn12` (stereo not drawn), the inhibition is -1% (inactive).
The value for `CC1(C)CC(=O)C2=C(C1)NCN(CCCN1CCOCC1)C2` was 3.7% (inactive); that for `Cc1ccc(-c2cc(C(F)(F)F)n3nc(C(=O)N4CCCC4)cc3n2)cc1` was 13.3% (inactive); that for `Cc1ccc(NC(=O)CN2CCC3(O)CCCCC3C2c2ccc3c(c2)OCO3)c(C)c1` (stereo not drawn) was 0.9% (inactive).
The value for `O=C(NCc1ccco1)c1cc2sccc2n1Cc1ccc(F)cc1` was 19.8% (inactive).
With `Cc1ccc(NC(=O)CCNS(=O)(=O)c2ccc3c(c2)oc(=O)n3C)cc1C`, the inhibition is 13.6% (inactive).
Turning to `O=C(NC1CCCCC1)C1CCCN(S(=O)(=O)c2cccs2)C1` (stereo not drawn), the inhibition was 10.2% (inactive).
The value for `O=C(O)CCCC(=O)Nc1ccccc1-n1ccnc1` was -1.2% (inactive); that for `O=C(Cc1c(F)cccc1Cl)N1CCN(C(=O)c2ccco2)CC1` was 10.7% (inactive); that for `CCOC(=O)N1CCN(C(=O)c2nn(-c3ccc(C)cc3)c(=O)c3c2c2ccccc2n3C)CC1` was 20.4% (inactive).
On to `O=P(O)(CN1CCCCC1)CN1CCCCC1`, for which the inhibition is 4.4% (inactive).
Turning to `O=C1NC(c2cc3c(cc2Cl)OCO3)Oc2ccccc21` (stereo not drawn), the inhibition was 6.8% (inactive).
The value for `CCC1=C/C(=C\c2ccc3c(c2)OCO3)C(=O)S1` was 21.2% (inactive).
Take `O=C(CSc1ncccn1)NC(=O)NCc1ccccc1`: the inhibition was 13.2% (inactive).
